Data on 13 molecules can be found in PMC4930114 (ACS infectious diseases, 2015).

As a reminder, the IC50 is the concentration at which inhibition is half-maximal. Read a low IC50 as inhibition by little substance. As usually defined, the EC50 is the concentration at which the effect is half-maximal. In general, Ki refers to a dissociation constant, usually derived from enzyme kinetics or from competition with a known ligand.

Where two headings read alike, the source gives them in different places.

The target of data set [1] is ROP18 (Toxoplasma gondii, UniProt Q2PAY2). The experiment in a line: biochemical.
For data set [2], the system named is RAW264.7 macrophages. The experiment in a line: Phase contrast microscopy of host cell morphology. The class given is cell-based, mouse. To be noted: 10 μM, in as little as 30 min; rounding up and vesiculation.
The test system of data set [3] is RAW 264.7 macrophages. As to the kind of experiment: MTS-based cell growth assay. To be noted: Mus musculus, RAW264.7, 48 h, read-out: EC50 growth inhibition (MTS).
Data set [4] deals with HepG2 hepatocarcinoma cells. As to conditions: 10 μM (48 h stated for compound 10); cited from earlier work.
The subject of data set [5] is P. falciparum Dd2 strain (a multidrug resistant strain). To be noted: 2 μM, 48 h; cited from earlier work.
In data set [6] the test system is P. falciparum 3D7 strain. To be noted: 2 μM, 48 h; cited from earlier work.
For data set [7], the system named is RAW264.7 macrophages. The experiment in a line: LDH release cytotoxicity. The class given is cell-based, mouse. To be noted: 4 h incubation, 20 μM. A general note: Release of lactate dehydrogenase indicates damage to the cell membrane.
Data set [8] has as its system P. falciparum. As to conditions: 2 μM; cited from earlier work.
Data set [9] has as its system ROP18 function in T. gondii infected RAW macrophages (Irga6 recruitment to PVM). The experiment in a line: Irga6. The data set is classed as cell-based, Toxoplasma gondii. To be noted: 10 μM; for proportion of Irga6 positive vacuoles, visual scoring, Δrop18 parasites: Δrop18, IFN-γ-activated RAW macrophages; for amount of Irga6 recruitment, quantitative immunofluorescence, Δrop18 parasites: Δrop18, vs DMSO vehicle. The method, boiled down:
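RAW264.7 macrophages on coverslips (10^5/well) primed 24 h with 100 U/ml mouse IFNγ plus 1 ng/ml LPS. RH Δku80 tachyzoites (wild type or rop18-disrupted) at 10^5/ml pretreated 30 min at 37°C with 10 μM test compound or 0.1% DMSO, then invaded 30 min. Formaldehyde-fixed, Triton-permeabilized, stained for TgAldolase and Irga6 (mAb 10D7). Irga6-positive vacuoles scored visually; intensity quantified over parasite/PVM region.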

Data set [10] relates to CDK3/cyclinE. As to conditions: 1 μM; ref GSK PKIS profiling (Table S1); cited from earlier work.
Data set [11] relates to MELK. As to conditions: 1 μM; ref GSK PKIS profiling (Table S1); cited from earlier work.
For data set [12], the system named is TBK1. As to conditions: 1 μM; ref GSK PKIS profiling (Table S1); cited from earlier work.
Data set [13] deals with CDK2. To be noted: 0.1 μM; ref GSK PKIS profiling (Figure S5); cited from earlier work.
Data set [14] concerns PDGFRα. As to conditions: 0.1 μM; ref GSK PKIS profiling (Figure S5); cited from earlier work.
Data set [15] concerns PDGFRβ. As to conditions: 0.1 μM; ref GSK PKIS profiling (Figure S5); cited from earlier work.
Where [16] appears, read: IC50 μM FL-8, substrate peptide FL-8, same assay conditions as primary screen.
The mark [17] stands for this setting: IC50 μM FL-E, substrate peptide FL-E, same assay conditions as primary screen.

ROP18, sequence (Q2PAY2 98-554): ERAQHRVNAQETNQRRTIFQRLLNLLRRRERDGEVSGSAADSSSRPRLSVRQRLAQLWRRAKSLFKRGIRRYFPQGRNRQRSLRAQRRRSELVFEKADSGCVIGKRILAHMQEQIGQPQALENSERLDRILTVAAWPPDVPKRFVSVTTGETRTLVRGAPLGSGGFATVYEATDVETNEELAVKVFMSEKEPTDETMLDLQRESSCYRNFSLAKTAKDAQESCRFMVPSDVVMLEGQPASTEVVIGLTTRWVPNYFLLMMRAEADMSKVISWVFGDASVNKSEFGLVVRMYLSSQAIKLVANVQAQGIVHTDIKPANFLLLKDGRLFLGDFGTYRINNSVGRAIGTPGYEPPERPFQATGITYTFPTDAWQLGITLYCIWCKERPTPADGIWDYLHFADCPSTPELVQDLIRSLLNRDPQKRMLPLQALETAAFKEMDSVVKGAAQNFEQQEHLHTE

Take `NS(=O)(=O)c1ccc(NN=C2C(=O)Nc3ccc(C(=O)NCc4ccncc4)cc32)cc1` [Compound 4, 2-hydroxy-N-(4-pyridylmethyl)-3-(4-sulfamoylphenyl)azo-1H-indole-5-carboxamide]: the IC50 in data set [1] (setting [16]) was greater than 10 µM; in data set [1] (setting [17]) it was 2.66 µM.
For `NS(=O)(=O)c1ccc(N/C=C2\C(=O)Nc3ccc4ncsc4c32)cc1` [Compound 1, 4-[(7-hydroxy-6H-pyrrolo[2,3-g][1,3]benzothiazol-8-yl)methyleneamino]benzenesulfonamide], the IC50 in [1] (setting [16]) turned out to be 1.21 µM; in [1] (setting [17]) it was 2.48 µM.
For the molecule `C[C@]12O[C@H](C[C@]1(O)CO)n1c3ccccc3c3c4c(c5c6ccccc6n2c5c31)CNC4=O` [Compound 14, (5S,6S,8R)-6-hydroxy-6-(hydroxymethyl)-5-methyl-5,6,7,8,14,15-hexahydro-13H-16-oxa-4b,8a,14-triaza-5,8-methanodibenzo[b,h]cycloocta[jkl]cyclopenta[e]-as-indacen-13-one, reference compound], the IC50 in data set [1] worked out at 0.16 µM.
In the case of `CS(=O)(=O)Cc1ccc(Nc2nccc(-c3c(-c4cccc(NC(=O)c5c(F)cccc5F)c4)nn4ccccc34)n2)cc1` [Compound 10, 2,6-difluoro-<I>N</I>-[3-[3-[2-[4-(methylsulfonylmethyl)anilino]pyrimidin-4-yl]pyrazolo[1,5-a]pyridin-2-yl]phenyl]benzamide], the “morphological damage to the host cells” value in data set [2] is reported as “rapid morphological damage”. Moreover, the EC50 in [3] was found to be 1.3 µM. In data set [4], the “growth inhibition of HepG2 cells” value is 78%. The half-inhibitory concentration (IC50) in data set [1] (setting [16]) worked out at 2.83 µM; in data set [1] (setting [17]), 1 µM. Further, the “inhibition of Dd2 strain” value in data set [5] is listed as 75%. Further, the “inhibition of 3D7 strain” value in data set [6] was 99%.
As for `O=c1[nH]ccc2nc(NC3CCCNC3)nc(Nc3ccc(S(=O)(=O)N4CCOCC4)cc3)c12` (stereo not shown) [Compound 7, 4-(4-morpholinosulfonylanilino)-2-(3-piperidylamino)pyrido[4,3-d]pyrimidin-5-ol], the “increase in LDH release” value in [7] is recorded as 12%. In data set [8], the “inhibition of P. falciparum growth” value is recorded as greater than 95%. Moreover, the EC50 in data set [3] is 14.2 µM. Moreover, the “proportion of Irga6 positive vacuoles, visual scoring, wild type parasites” value in [9] (wild type (RH), IFN-γ-activated RAW macrophages, vs DMSO vehicle) is reported as “did not result in a significant increase”. In addition, the “amount of Irga6 recruitment, quantitative immunofluorescence, wild type parasites” value in [9] (wild type (RH), vs DMSO vehicle) was “no significant increase”. The “proportion of Irga6 positive vacuoles, visual scoring, Δrop18 parasites” value in data set [9] (vs DMSO vehicle) was “caused a reduction”. Further, the “amount of Irga6 recruitment, quantitative immunofluorescence, Δrop18 parasites” value in data set [9] is “significantly lower”. Further, the “growth inhibition of HepG2 cells” value in data set [4] is given as 13%. Further, the Ki in data set [1] was 0.27 µM. For the same molecule, the 50% inhibitory concentration (IC50) came to 0.4 µM in data set [1] (setting [16]) and 0.18 µM in [1] (setting [17]).
For `Oc1nccc2nc(NC3CCNC3)nc(Nc3cc(Cl)cc(Cl)c3)c12` (stereo not shown) [Compound 6, 4-(3,5-dichloroanilino)-2-(pyrrolidin-3-ylamino)pyrido[4,3-d]pyrimidin-5-ol], the IC50 in [1] (setting [16]) is greater than 10 µM; in data set [1] (setting [17]), 7.49 µM.
Regarding `CS(=O)(=O)Cc1ccc(Nc2nccc(-c3c(-c4cccc(NC(=O)C5CCCCC5)c4)nn4ncccc34)n2)cc1` [Compound 9, <I>N</I>-[3-[3-[2-[4-(methylsulfonylmethyl)anilino]pyrimidin-4-yl]pyrazolo[1,5-b]pyridazin-2-yl]phenyl]cyclohexanecarboxamide], the IC50 in data set [1] (setting [16]) and in data set [1] (setting [17]) was greater than 10 µM in each case.
Take `CC(C)COC(=O)c1ccc2c(c1)/C(=C/Nc1ccc(S(N)(=O)=O)cc1)C(=O)N2` [Compound 2, isobutyl 2-hydroxy-3-[(4-sulfamoylphenyl)iminomethyl]-1H-indole-5-carboxylate]: in data set [10], the “inhibition of CDK3/cyclinE” value is greater than 90%. In addition, the EC50 in data set [3] came out at 7.4 µM. Moreover, the “proportion of Irga6 positive vacuoles, visual scoring, Δrop18 parasites” value in [9] (vs DMSO vehicle) was “did not lead to a significant increase or decrease”. Also, the “amount of Irga6 recruitment, quantitative immunofluorescence, Δrop18 parasites” value in data set [9] was “did not lead to a significant increase or decrease”. In data set [1], this molecule returned a Ki of 0.13 µM. In addition, the IC50 in [1] (setting [16]) was 0.51 µM; in data set [1] (setting [17]), 0.29 µM. Further, in [11], the “inhibition of MELK” value is recorded as greater than 90%. The “inhibition of TBK1” value in data set [12] was greater than 90%. Further, the “inhibition of CDK2” value in data set [13] is on record as greater than 50%. Moreover, in data set [14], the “inhibition of PDGFRα” value was greater than 50%. Moreover, the “inhibition of PDGFRβ” value in data set [15] was greater than 50%.
Regarding `CC(C)(CO)CNC(=O)c1ccc2c(c1)C(=NNc1ccc(S(N)(=O)=O)cc1)C(=O)N2` [Compound 3, 2-hydroxy-N-(3-hydroxy-2,2-dimethyl-propyl)-3-(4-sulfamoylphenyl)azo-1H-indole-5-carboxamide], the results for the concentration for half-maximal inhibition (IC50) in [1] (setting [16]) and in data set [1] (setting [17]) were 0.65 µM and 0.19 µM, respectively.
Take `O=S1(=O)CCc2ccc(Nc3nc(NC4CCNC4)nc4ccnc(O)c34)cc21` (stereo not shown) [Compound 5, 4-[(1,1-dioxo-2,3-dihydrobenzothiophen-6-yl)amino]-2-(pyrrolidin-3-ylamino)pyrido[4,3-d]pyrimidin-5-ol]: the IC50 in data set [1] (setting [16]) was greater than 10 µM; in data set [1] (setting [17]), 4.02 µM.
`NS(=O)(=O)CCc1cccc(Nc2nccc(-c3c(-c4cccc(NC(=O)c5c(F)cccc5F)c4)nn4ccccc34)n2)c1` [Compound 8, 2,6-difluoro-<I>N</I>-[3-[3-[2-[3-(2-sulfamoylethyl)anilino]pyrimidin-4-yl]pyrazolo[1,5-a]pyridin-2-yl]phenyl]benzamide]: the IC50 worked out at 0.63 µM in [1] (setting [16]) and 0.94 µM in [1] (setting [17]).
For the molecule `Cc1cccc(Nc2nc(NC3CCCCC3N)ncc2C(N)=O)c1` (stereo not shown) [Compound 13, 2-[(2-aminocyclohexyl)amino]-4-(3-methylanilino)pyrimidine-5-carboxamide], the IC50 in [1] (setting [16]) was greater than 10 µM; in data set [1] (setting [17]), 6.66 µM.
Turning to `COc1ccc(NC(=O)Nc2nc(SCC(=O)C(C)(C)C)ns2)cc1` [Compound 11, 1-[3-(3,3-dimethyl-2-oxo-butyl)sulfanyl-1,2,4-thiadiazol-5-yl]-3-(4-methoxyphenyl)urea], the IC50 in data set [1] (setting [16]) was greater than 10 µM; in [1] (setting [17]), 6.44 µM.
